Experimental data as given in ChEMBL document CHEMBL1142894, “Preparation of 5-aryl-3-alkylthio-l,2,4-triazoles and corresponding sulfones with antiinflammatory-analgesic activity” (Bioorg Med Chem, 2007).
Calls of active or inactive are those of the source. The rule behind the calls is not given here.

Key:
[1] = system: Mus musculus; test: Antiinflammatory activity against carrageenan-induced paw edema in Swiss albino mouse assessed as swelling thickness at 200 mg/kg, po after 270 mins; type: functional
Outline: (§1)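 Oral dosing in 0.5% CMC; vehicle to controls. Then carrageenan (0.5 mg/25 ll, freshly suspended in 154 mM saline) injected into the right hind paw subplantar tissue; saline into the left paw. Right-left footpad thickness difference measured by dial gauge calliper every 90 min over 6 h. Inhibition % is relative to vehicle control. n = 6; mean ± SEM.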

[2] = system: Mus musculus; test: Antiinflammatory activity against carrageenan-induced paw edema in Swiss albino mouse assessed as swelling thickness at 200 mg/kg, po after 360 mins; type: functional; outline: as §1
[3] = system: Mus musculus; test: Antiinflammatory activity against carrageenan-induced paw edema in Swiss albino mouse assessed as swelling thickness at 200 mg/kg, po after 90 mins; type: functional; outline: as §1
[4] = system: Mus musculus; test: Inhibition of p-benzoquinone-induced writhing in Swiss albino mouse at 25 mg/kg, po relative to control; type: functional
Outline: (§2)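 Mice, n = 6 per group, dosed orally with a suspension in 0.5% sodium CMC. 60 min later, 0.1 ml/10 g of 2.5% […] p-benzoquinone in distilled water given ip. Abdominal writhes counted per animal for 15 min, starting 5 min after injection. Expressed as % change in mean writhing count versus vehicle controls.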

[5] = system: Mus musculus; test: Inhibition of carrageenan-induced paw edema in Swiss albino mouse at 100 mg/kg, po after 360 mins relative to control; type: functional; conditions: 6 h; outline: as §1
[6] = system: Mus musculus; test: Inhibition of carrageenan-induced paw edema in Swiss albino mouse at 200 mg/kg, po after 90 mins relative to control; type: functional; conditions: 1.5 h; outline: as §1
[7] = system: Mus musculus; test: Inhibition of carrageenan-induced paw edema in Swiss albino mouse at 25 mg/kg, po after 270 mins relative to control; type: functional; conditions: 4.5 h; outline: as §1
[8] = system: Mus musculus; test: Antiinflammatory activity against carrageenan-induced paw edema in Swiss albino mouse assessed as swelling thickness at 25 mg/kg, po after 180 mins; type: functional; outline: as §1
[9] = system: Mus musculus; test: Inhibition of carrageenan-induced paw edema in Swiss albino mouse at 100 mg/kg, po after 180 mins relative to control; type: functional; conditions: 3 h; outline: as §1
[10] = system: Mus musculus; test: Acute toxicity in Swiss albino mouse assessed as lethal effect at 100 mg/kg/day, po after 72 hrs; type: organism-based; parameters: route oral; conditions: in vivo
Outline: (§3)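 Oral single dose suspended in 0.5% carboxymethylcellulose, given after a 24 h fast; food and water returned 1 h after dosing. Vehicle-only controls. Mice observed at 1 h, then once daily for 72 h, for toxic signs and mortality.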

[11] = system: Mus musculus; test: Inhibition of carrageenan-induced paw edema in Swiss albino mouse at 100 mg/kg, po after 90 mins relative to control; type: functional; conditions: 1.5 h; outline: as §1
[12] = system: Mus musculus; test: Antiinflammatory activity against carrageenan-induced paw edema in Swiss albino mouse assessed as swelling thickness at 50 mg/kg, po after 360 mins; type: functional; outline: as §1
[13] = system: Mus musculus; test: Antiinflammatory activity against carrageenan-induced paw edema in Swiss albino mouse assessed as swelling thickness at 100 mg/kg, po after 180 mins; type: functional; outline: as §1
[14] = system: Mus musculus; test: Inhibition of p-benzoquinone-induced writhing in Swiss albino mouse at 200 mg/kg, po relative to control; type: functional; outline: as §2
[15] = system: Mus musculus; test: Antiinflammatory activity against carrageenan-induced paw edema in Swiss albino mouse assessed as swelling thickness at 25 mg/kg, po after 90 mins; type: functional; outline: as §1
[16] = system: Mus musculus; test: Inhibition of carrageenan-induced paw edema in Swiss albino mouse at 50 mg/kg, po after 360 mins relative to control; type: functional; conditions: 6 h
Outline: (§4)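 Mice, n = 6 per group. Test agent given orally as a suspension in 0.5% sodium CMC in distilled water; controls received vehicle only. Afterwards, 0.5 mg/25 ll carrageenan in saline (154 mM NaCl) injected subplantar into the right hind paw, saline into the left. Right-minus-left footpad thickness measured by dial gauge caliper every 90 min for 6 h. Inhibition is relative to vehicle-control group means.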

[17] = system: Mus musculus; test: Inhibition of carrageenan-induced paw edema in Swiss albino mouse at 25 mg/kg, po after 90 mins relative to control; type: functional; conditions: 1.5 h; outline: as §1
[18] = system: Mus musculus; test: Inhibition of carrageenan-induced paw edema in Swiss albino mouse at 50 mg/kg, po after 90 mins relative to control; type: functional; conditions: 1.5 h; outline: as §4
[19] = system: Mus musculus; test: Antiinflammatory activity against carrageenan-induced paw edema in Swiss albino mouse assessed as swelling thickness at 200 mg/kg, po after 180 mins; type: functional; outline: as §1
[20] = system: Mus musculus; test: Acute toxicity in Swiss albino mouse assessed as lethal effect at 50 mg/kg/day, po after 72 hrs; type: organism-based; parameters: route oral; conditions: in vivo; outline: as §3
[21] = system: Mus musculus; test: Gastric-ulcerogenic effect in Swiss albino mouse assessed as lesions at 25 mg/kg, po; type: functional, organism-based; parameters: dose 25 mg/kg
Outline: (§5)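 Mice killed under deep ether anesthesia 3 h after the writhing test; the oral dose in 0.5% CMC was the one used in that test. Stomachs removed, opened along the great curvature and examined under a dissecting microscope for lesions or bleeding. Reported as ratio of ulceration; n = 6.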

[22] = system: Mus musculus; test: Analgesic activity against p-benzoquinone-induced abdominal constriction in Swiss albino mouse assessed as number of writhings at 200 mg/kg, po; type: functional, Abdomen
Outline: (§6)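 Test samples given orally in 0.5% CMC; vehicle to controls. 60 min later, 2.5% (v/v) p-benzoquinone in distilled water, 0.1 ml/10 g, given i.p. Mice housed singly; writhes counted for 15 min starting 5 min after injection. Activity is % change from vehicle controls. n = 6; mean ± SEM.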

[23] = system: Mus musculus; test: Antiinflammatory activity against carrageenan-induced paw edema in Swiss albino mouse assessed as swelling thickness at 100 mg/kg, po after 270 mins; type: functional; outline: as §1
[24] = system: Mus musculus; test: Analgesic activity against p-benzoquinone-induced abdominal constriction in Swiss albino mouse assessed as number of writhings at 25 mg/kg, po; type: functional, Abdomen; outline: as §6
[25] = system: Mus musculus; test: Inhibition of p-benzoquinone-induced writhing in Swiss albino mouse at 100 mg/kg, po relative to control; type: functional; outline: as §2
[26] = system: Mus musculus; test: Analgesic activity against p-benzoquinone-induced abdominal constriction in Swiss albino mouse assessed as number of writhings at 100 mg/kg, po; type: functional, Abdomen; outline: as §6
[27] = system: Mus musculus; test: Inhibition of carrageenan-induced paw edema in Swiss albino mouse at 100 mg/kg, po after 270 mins relative to control; type: functional; conditions: 4.5 h; outline: as §1
[28] = system: Mus musculus; test: Inhibition of p-benzoquinone-induced writhing in Swiss albino mouse at 50 mg/kg, po relative to control; type: functional; outline: as §2
[29] = system: Mus musculus; test: Acute toxicity in Swiss albino mouse assessed as lethal effect at 200 mg/kg/day, po after 72 hrs; type: organism-based; parameters: route oral; conditions: in vivo; outline: as §3
[30] = system: Mus musculus; test: Inhibition of carrageenan-induced paw edema in Swiss albino mouse at 50 mg/kg, po after 180 mins relative to control; type: functional; conditions: 3 h; outline: as §1
[31] = system: Mus musculus; test: Inhibition of carrageenan-induced paw edema in Swiss albino mouse at 25 mg/kg, po after 180 mins relative to control; type: functional; conditions: 3 h; outline: as §1
[32] = system: Mus musculus; test: Analgesic activity against p-benzoquinone-induced abdominal constriction in Swiss albino mouse assessed as number of writhings at 50 mg/kg, po; type: functional, Abdomen; outline: as §6
[33] = system: Mus musculus; test: Antiinflammatory activity against carrageenan-induced paw edema in Swiss albino mouse assessed as swelling thickness at 50 mg/kg, po after 180 mins; type: functional; outline: as §1
[34] = system: Mus musculus; test: Inhibition of carrageenan-induced paw edema in Swiss albino mouse at 200 mg/kg, po after 360 mins relative to control; type: functional; conditions: 6 h; outline: as §1
[35] = system: Mus musculus; test: Antiinflammatory activity against carrageenan-induced paw edema in Swiss albino mouse assessed as swelling thickness at 50 mg/kg, po after 90 mins; type: functional; outline: as §1
[36] = system: Mus musculus; test: Inhibition of carrageenan-induced paw edema in Swiss albino mouse at 25 mg/kg, po after 360 mins relative to control; type: functional; conditions: 6 h; outline: as §1
[37] = system: Mus musculus; test: Inhibition of carrageenan-induced paw edema in Swiss albino mouse at 50 mg/kg, po after 270 mins relative to control; type: functional; conditions: 4.5 h; outline: as §4
[38] = system: Mus musculus; test: Gastric-ulcerogenic effect in Swiss albino mouse assessed as lesions at 50 mg/kg, po; type: functional, organism-based; parameters: dose 50 mg/kg; outline: as §5
[39] = system: Mus musculus; test: Antiinflammatory activity against carrageenan-induced paw edema in Swiss albino mouse assessed as swelling thickness at 100 mg/kg, po after 90 mins; type: functional; outline: as §1
[40] = system: Mus musculus; test: Acute toxicity in Swiss albino mouse assessed as lethal effect at 25 mg/kg/day, po after 72 hrs; type: organism-based; parameters: route oral; conditions: in vivo; outline: as §3
[41] = system: Mus musculus; test: Antiinflammatory activity against carrageenan-induced paw edema in Swiss albino mouse assessed as swelling thickness at 25 mg/kg, po after 360 mins; type: functional; outline: as §1
[42] = system: Mus musculus; test: Antiinflammatory activity against carrageenan-induced paw edema in Swiss albino mouse assessed as swelling thickness at 50 mg/kg, po after 270 mins; type: functional; outline: as §1
[43] = system: Mus musculus; test: Inhibition of carrageenan-induced paw edema in Swiss albino mouse at 200 mg/kg, po after 270 mins relative to control; type: functional; conditions: 4.5 h; outline: as §1
[44] = system: Mus musculus; test: Antiinflammatory activity against carrageenan-induced paw edema in Swiss albino mouse assessed as swelling thickness at 25 mg/kg, po after 270 mins; type: functional; outline: as §1
[45] = system: Mus musculus; test: Antiinflammatory activity against carrageenan-induced paw edema in Swiss albino mouse assessed as swelling thickness at 100 mg/kg, po after 360 mins; type: functional; outline: as §1

SMILES: CCSc1nc(-c2ccc(Cl)cc2)n[nH]1
- Activity [1]: 63.5 10^-2mm
- Activity [2]: 74.2 10^-2mm
- Activity [3]: 51.8 10^-2mm
- inhibition in vivo at 25 mg/kg [4]: 12.3%
- inhibition in vivo at 100 mg/kg [5]: 35.8%
- inhibition in vivo at 200 mg/kg [6]: 2.6%
- inhibition in vivo at 25 mg/kg [7]: 16.9%
- Activity [8]: 49.9 10^-2mm
- inhibition in vivo at 100 mg/kg [9]: 25.8%
- Activity [10]: Non-toxic
- inhibition in vivo at 100 mg/kg [11]: 23.4%
- Activity [12]: 43.1 10^-2mm
- Activity [13]: 38.2 10^-2mm
- inhibition in vivo at 200 mg/kg [14]: 12.8%
- Activity [15]: 45.9 10^-2mm
- inhibition in vivo at 50 mg/kg [16]: 40.1%
- inhibition in vivo at 25 mg/kg [17]: 13.7%
- inhibition in vivo at 50 mg/kg [18]: 26.5%
- Activity [19]: 59.9 10^-2mm
- Activity [20]: Non-toxic
- Activity [21]: Active
- Activity [22]: 44.8
- Activity [23]: 40.7 10^-2mm
- Activity [24]: 45.1
- inhibition in vivo at 100 mg/kg [25]: 28.5%
- Activity [26]: 33.8
- inhibition in vivo at 100 mg/kg [27]: 30.8%
- inhibition in vivo at 50 mg/kg [28]: 33.5%
- Activity [29]: Non-toxic
- inhibition in vivo at 50 mg/kg [30]: 27.3%
- inhibition in vivo at 25 mg/kg [31]: 15.9%
- Activity [32]: 34.2
- Activity [33]: 43.2 10^-2mm
- inhibition in vivo at 200 mg/kg [34]: 3.4%
- Activity [35]: 39.1 10^-2mm
- inhibition in vivo at 25 mg/kg [36]: 17.1%
- inhibition in vivo at 50 mg/kg [37]: 29.3%
- Activity [38]: Active
- Activity [39]: 34.3 10^-2mm
- Activity [40]: Non-toxic
- Activity [41]: 59.7 10^-2mm
- Activity [42]: 45.8 10^-2mm
- inhibition in vivo at 200 mg/kg [43]: 2%
- Activity [44]: 63.5 10^-2mm
- Activity [45]: 44.2 10^-2mm
